Legend:
Rattus norvegicus [1] = experiment: Biodistribution of [125I]IBF in striatum was determined in rats 120 minutes after intraveneous injection; format: ADME, organism-based; conditions: in vivo, iv, 2 h
Rattus norvegicus [2] = experiment: Biodistribution of [125I]IBF in thyroid was determined in rats 15 minutes after intraveneous injection; format: ADME, organism-based, Thyroid gland; conditions: in vivo, iv, 0.25 h
How it was run: (§1)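 Male Sprague–Dawley rats (225–300 g) with free access to food and water were anesthetized with halothane. Each received 0.2 mL saline containing 8–10 μCi [125I]IBF into the femoral vein and was killed by cardiac excision under halothane at set times. Organs were weighed and gamma-counted, and uptake was calculated against diluted aliquots of the injected dose.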

Rattus norvegicus [3] = experiment: Biodistribution of [125I]IBF in thyroid was determined in rats 2 minutes after intraveneous injection; format: ADME, organism-based, Thyroid gland; conditions: in vivo, iv; how it was run: as §1
Rattus norvegicus [4] = experiment: Biodistribution of [125I]IBF in thyroid was determined in rats 30 minutes after intraveneous injection; format: ADME, organism-based, Thyroid gland; conditions: in vivo, iv, 0.5 h; how it was run: as §1
Rattus norvegicus [5] = experiment: Biodistribution of [125I]IBF in thyroid was determined in rats 60 minutes after intraveneous injection; format: ADME, organism-based, Thyroid gland; conditions: in vivo, iv, 1 h; how it was run: as §1
Rattus norvegicus [6] = experiment: Biodistribution of [125I]IBF in thyroid was determined in rats 120 minutes after intraveneous injection; format: ADME, organism-based, Thyroid gland; conditions: in vivo, iv, 2 h; how it was run: as §1
Rattus norvegicus [7] = experiment: Biodistribution of [125I]IBF was in skin determined in rats 2 minutes after intraveneous injection; format: ADME, organism-based, Zone of skin; conditions: in vivo, iv; how it was run: as §1
Rattus norvegicus [8] = experiment: Biodistribution of [125I]-IBF in liver was determined in rats 60 minutes after intraveneous injection; format: ADME, organism-based; conditions: in vivo, iv, 1 h
How it was run: (§2)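 Male Sprague–Dawley rats (225–300 g) with free access to food and water. Under halothane anesthesia they received [125I]IBF (8–10 μCi in 0.2 mL saline) into the femoral vein. Rats were killed by cardiac excision under halothane at the stated time. Organs were weighed and gamma-counted, and % dose/organ was taken against diluted aliquots of the injectate. Blood was assumed to be 7% of body weight and muscle 40%.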

Rattus norvegicus [9] = experiment: Biodistribution of [125I]IBF in liver was determined in rats 120 minutes after intraveneous injection; format: ADME, organism-based; conditions: in vivo, iv, 2 h; how it was run: as §2
Rattus norvegicus [10] = experiment: Biodistribution of [125I]IBF in lung was determined in rats 15 minutes after intraveneous injection; format: ADME, organism-based; conditions: in vivo, iv, 0.25 h; how it was run: as §2
Rattus norvegicus [11] = experiment: Biodistribution of [125I]IBF in lung was determined in rats 2 minutes after intraveneous injection; format: ADME, organism-based; conditions: in vivo, iv; how it was run: as §2
Rattus norvegicus [12] = experiment: Biodistribution of [125I]IBF in lung was determined in rats 30 minutes after intraveneous injection; format: ADME, organism-based; conditions: in vivo, iv, 0.5 h; how it was run: as §2
Rattus norvegicus [13] = experiment: Biodistribution of [125I]IBF in lung was determined in rats 60 minutes after intraveneous injection; format: ADME, organism-based; conditions: in vivo, iv, 1 h; how it was run: as §2
Rattus norvegicus [14] = experiment: Biodistribution of [125I]IBF in lung was determined in rats 120 minutes after intraveneous injection; format: ADME, organism-based; conditions: in vivo, iv, 2 h; how it was run: as §2
Rattus norvegicus [15] = experiment: Biodistribution of [125I]IBF in muscle was determined in rats 15 minutes after intraveneous injection; format: ADME, organism-based, Muscle tissue; conditions: in vivo, iv, 0.25 h; how it was run: as §2
Rattus norvegicus [16] = experiment: Biodistribution of [125I]IBF in muscle was determined in rats 2 minutes after intraveneous injection; format: ADME, organism-based, Muscle tissue; conditions: in vivo, iv; how it was run: as §2
Rattus norvegicus [17] = experiment: Biodistribution of [125I]IBF in muscle was determined in rats 30 minutes after intraveneous injection; format: ADME, organism-based, Muscle tissue; conditions: in vivo, iv, 0.5 h; how it was run: as §2
Rattus norvegicus [18] = experiment: Biodistribution of [125I]IBF in muscle was determined in rats 60 minutes after intraveneous injection; format: ADME, organism-based, Muscle tissue; conditions: in vivo, iv, 1 h; how it was run: as §2
Rattus norvegicus [19] = experiment: Biodistribution of [125I]-IBF in muscle was determined in rats 120 minutes after intraveneous injection; format: ADME, organism-based, Muscle tissue; conditions: in vivo, iv, 2 h; how it was run: as §2
Rattus norvegicus [20] = experiment: Biodistribution of [125I]IBF in skin was determined in rats 30 minutes after intraveneous injection; format: ADME, organism-based, Zone of skin; conditions: in vivo, iv, 0.5 h; how it was run: as §2
Rattus norvegicus [21] = experiment: Biodistribution of [125I]-IBF in skin was determined in rats 60 minutes after intraveneous injection; format: ADME, organism-based, Zone of skin; conditions: in vivo, iv, 1 h; how it was run: as §2
Rattus norvegicus [22] = experiment: Biodistribution of [125I]-IBF in skin was determined in rats 120 minutes after intraveneous injection; format: ADME, organism-based, Zone of skin; conditions: in vivo, iv, 2 h; how it was run: as §2
Rattus norvegicus [23] = experiment: Biodistribution of [125I]IBF in skin was determined in rats 15 minutes after intraveneous injection; format: ADME, organism-based, Zone of skin; conditions: in vivo, iv, 0.25 h; how it was run: as §2
Rattus norvegicus [24] = experiment: Biodistribution of [125I]IBF in spleen was determined in rats 15 minutes after intraveneous injection; format: ADME, organism-based; conditions: in vivo, iv, 0.25 h; how it was run: as §2
Rattus norvegicus [25] = experiment: Biodistribution of [125I]IBF in spleen was determined in rats 2 minutes after intraveneous injection; format: ADME, organism-based; conditions: in vivo, iv; how it was run: as §2
Rattus norvegicus [26] = experiment: Biodistribution of [125I]IBF in spleen was determined in rats 30 minutes after intraveneous injection; format: ADME, organism-based; conditions: in vivo, iv, 0.5 h; how it was run: as §2
Rattus norvegicus [27] = experiment: Biodistribution of [125I]IBF in spleen was determined in rats 60 minutes after intraveneous injection; format: ADME, organism-based; conditions: in vivo, iv, 1 h; how it was run: as §2
Rattus norvegicus [28] = experiment: Biodistribution of [125I]IBF in spleen was determined in rats 120 minutes after intraveneous injection; format: ADME, organism-based; conditions: in vivo, iv, 2 h; how it was run: as §2
Rattus norvegicus [29] = experiment: Biodistribution of [125I]-IBF in heart was determined in rats 60 minutes after intraveneous injection; format: ADME, organism-based; conditions: in vivo, iv, 1 h; how it was run: as §2
[30] = Biodistribution of [125I]IBF in blood was determined in rats 30 minutes after intraveneous injection; conditions: rat, in vivo, iv, 0.5 h

`CCN1CCC[C@H]1CNC(=O)c1cc(I)cc2c1OCC2` showed a Dose/gram (Rattus norvegicus [1]) of 0.444 % dose/g, a Dose/organ (Rattus norvegicus [2]) of 0.03% and a Dose/organ (Rattus norvegicus [3]) of 0.06%. It also gave a Dose/organ (Rattus norvegicus [4]) of 0.02%, a Dose/organ (Rattus norvegicus [5]) of 0.02% and a Dose/organ (Rattus norvegicus [6]) of 0.08%. The Dose/organ (Rattus norvegicus [7]) was 8.54%, the Dose/organ (Rattus norvegicus [8]) was 9.84% and the Dose/organ (Rattus norvegicus [9]) was 3.95%. It also gave a Dose/organ (Rattus norvegicus [10]) of 1.85%, a Dose/organ (Rattus norvegicus [11]) of 6.14% and a Dose/organ (Rattus norvegicus [12]) of 0.82%. It also gave a Dose/organ (Rattus norvegicus [13]) of 0.37%, a Dose/organ (Rattus norvegicus [14]) of 0.12% and a Dose/organ (Rattus norvegicus [15]) of 14.36%. The Dose/organ (Rattus norvegicus [16]) was 11.25%, the Dose/organ (Rattus norvegicus [17]) was 9% and the Dose/organ (Rattus norvegicus [18]) was 4.97%. The Dose/organ (Rattus norvegicus [19]) was 2.3%, the Dose/organ (Rattus norvegicus [20]) was 5.34% and the Dose/organ (Rattus norvegicus [21]) was 2.38%. The Dose/organ (Rattus norvegicus [22]) was 1.18%, the Dose/organ (Rattus norvegicus [23]) was 8.46% and the Dose/organ (Rattus norvegicus [24]) was 0.58%. It also gave a Dose/organ (Rattus norvegicus [25]) of 0.96%, a Dose/organ (Rattus norvegicus [26]) of 0.31% and a Dose/organ (Rattus norvegicus [27]) of 0.09%. It also gave a Dose/organ (Rattus norvegicus [28]) of 0.03%, a Dose/organ (Rattus norvegicus [29]) of 0.05% and a Dose/organ [30] of 1.26%.

Reference: ChEMBL document CHEMBL1125116 (J Med Chem, 1990)
